The source of these data is ChEMBL document CHEMBL1156144, “Biaryl ethers as novel non-nucleoside reverse transcriptase inhibitors with improved potency against key mutant viruses” (J Med Chem, 2009).

Series [1] in a line: Inhibition of RNA-dependent DNA polymerase activity of wild type HIV reverse transcriptase assessed as BrdU incorporation by standard ECL assay. On the set-up: species or system Human immunodeficiency virus. The procedure, abridged:
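Purified recombinant wild-type RT polymerase activity was measured using a 500-nt heteropolymeric RNA template and a biotinylated DNA primer. BrdU incorporation was detected with a ruthenylated anti-BrdU antibody by electrochemiluminescence. Ki is the geometric mean of at least two determinations, each within 25% of the mean.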
(Incorporation of labelled thymidine or its analogues reports DNA synthesis.)

The target of series [2] is Human immunodeficiency virus type 1 reverse transcriptase (Human immunodeficiency virus 1, UniProt Q72547, K103N). Kind of series: Inhibition of RNA-dependent DNA polymerase activity of recombinant HIV reverse transcriptase K103N mutant assessed as BrdU incorporation by standard ECL assay.
The test system of series [3] is Human immunodeficiency virus. Description: Antiviral activity against wild type HIV H9-3B infected in human MT2 cells assessed as inhibition of viral replication measuring p24 level after 3 days in presence of 10% fetal bovine serum. The format is functional. The settings on record: Human immunodeficiency virus 1, MT2, Serum; read-out: CIC95. An outline of the steps: (§1)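 Multiple-cycle spread assay in MT2 cells with wild-type H9IIIB virus. Cells were infected overnight at moi ≈ 0.01 without compound, washed, then cultured 3 days across varying compound concentrations in RPMI 1640 with 10% FBS or 50% NHS. p24 was measured in supernatants. CIC95 is the lowest concentration inhibiting replication ≥95%, as the geometric mean of ≥2 determinations.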

Series [4] relates to Human immunodeficiency virus. Kind of series: Antiviral activity against wild type HIV H9-3B infected in human MT2 cells assessed as inhibition of viral replication measuring p24 level after 3 days in presence of 50% normal human serum. The format is functional. The settings on record: Human immunodeficiency virus 1, H9-3B, 72 h, read-out: CIC95. An outline of the steps: as §1

Series [5] has as its system Human immunodeficiency virus. Description: Antiviral activity against HIV with reverse transcriptase K103N mutant infected in human MT2 cells assessed as inhibition of viral replication measuring p24 level after 3 days in presence of 10% fetal bovine serum. The format is functional. The settings on record: Human immunodeficiency virus 1, MT2, Serum, 72 h; read-out: CIC95. The procedure, abridged:
(§2)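 Multiple-cycle replication (Spread) assay in MT2 cells with H9IIIB-background mutant virus. Cells were infected overnight at moi ≈ 0.01 without compound, washed, then cultured 3 days across a range of compound concentrations in medium with 10% FBS. p24 was measured in supernatants. CIC95 is the lowest concentration inhibiting replication by ≥95%, reported as the geometric mean of ≥2 determinations.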

Series [6] concerns Human immunodeficiency virus. Kind of series: Antiviral activity against HIV with reverse transcriptase Y181C mutant infected in human MT2 cells assessed as inhibition of viral replication measuring p24 level after 3 days in presence of 10% fetal bovine serum. In kind it is functional. Particulars: Human immunodeficiency virus 1, MT2, Serum, 72 h; read-out: CIC95. An outline of the steps: as §2

Series [7] concerns Human immunodeficiency virus. Kind of series: Antiviral activity against HIV with reverse transcriptase K103N/Y181C double mutant infected in human MT2 cells assessed as inhibition of viral replication measuring p24 level after 3 days in presence of 10% fetal bovine serum. The format is functional. Particulars: Human immunodeficiency virus 1, MT2, Serum, 72 h; read-out: CIC95. An outline of the steps: as §2

Series [8] in a line: Clearance in Sprague-Dawley rat at 2 mg/kg, iv. The settings on record: in vivo. In kind it is ADME, organism-based. Also noted: dose 2 mg/kg, route intravenous.
The nature of series [9]: Volume of distribution in Sprague-Dawley rat at 2 mg/kg, iv. In kind it is ADME, organism-based. On the set-up: dose 2 mg/kg, route intravenous. Particulars: in vivo.
Another series concerns Rattus norvegicus. Description: AUC in Sprague-Dawley rat at 2 mg/kg, iv. Particulars: in vivo. The format is ADME, organism-based, Plasma. On the set-up: dose 2 mg/kg, route intravenous.
A short description of series [10]: Half life in Sprague-Dawley rat at 2 mg/kg, iv. The format is ADME, organism-based. Also noted: dose 2 mg/kg, route intravenous. Particulars: in vivo.

The term Ki denotes a dissociation constant, usually derived from enzyme kinetics or from competition with a known ligand. A word on the clearance: it is the rate of elimination divided by the concentration. As a reminder, the Vd is a proportionality between amount in the body and measured concentration, not a real space. One may read the half-life as how long it takes for the measured level to halve.

In the case of `N#Cc1cc(Cl)cc(Oc2cc(OCc3noc4nc(C5=NCCN5)ccc34)ccc2Cl)c1`, the Ki in series [1] stood at 2.3 nM; in [2] it was 6.3 nM. The IC95 in series [3], in [4] and in [5] was 0.309 µM each time.

As to `N#Cc1cc(Cl)cc(Oc2cc(OCc3n[nH]c4ncccc34)cc(Cl)c2Cl)c1`, the Ki in series [1] came to 2.7 nM; in [2], 4.6 nM. In addition, the IC95 in [3] worked out at 0.018 µM; in [4], 0.103 µM; in series [5], 0.034 µM; in series [6] it was 0.031 µM; in series [7], 0.277 µM. Further, the clearance in series [8] worked out at 5.5 mL/min/kg. Also, the Vd in series [9] was 1.8 L/kg. Moreover, in the series with Rattus norvegicus, the AUC worked out at 3.5 µM. In series [10], this molecule showed a half-life of 564 min.

Regarding `N#Cc1cc(Cl)cc(Oc2cc(OCc3noc4nc(N5CCNCC5)ccc34)ccc2Cl)c1`, the figures for the Ki in [1] and in series [2] were 1.7 nM and 3 nM, respectively. For the same molecule, the IC95 was 0.033 µM in series [3]; 0.309 µM in [4]; 0.103 µM in series [5]; 0.833 µM in series [6]; 0.833 µM in [7].

On to `CN(C)c1ccc2c(COc3ccc(Cl)c(Oc4cc(Cl)cc(C#N)c4)c3)noc2n1`, for which the Ki is 0.3 nM in [1] and 0.9 nM in [2]. Moreover, the IC95 in series [3] came out at 0.103 µM; in series [4], 0.309 µM; in [5], 0.309 µM.

Regarding `N#Cc1cc(Cl)cc(Oc2cc(OCc3n[nH]c4ncccc34)cc(F)c2Cl)c1`, the Ki in series [1] was found to be 0.5 nM; in series [2] it was 0.9 nM. Besides, the IC95 in series [3] was 0.016 µM; in [4] it was 0.059 µM; in series [5] it was 0.011 µM; in series [6], 0.031 µM; in series [7], 0.093 µM.

Consider `N#Cc1cc(Cl)cc(Oc2ccc(F)c(OCc3n[nH]c4ncccc34)c2)c1`, for which the results for the Ki in [1] and in series [2] were 47 nM and 350 nM, respectively. In addition, the results for the IC95 in series [3], in series [4] and in series [5] were 3.77 µM, above 8.3 µM and above 8.3 µM, respectively.

With `N#Cc1cc(Cl)cc(Oc2cc(OCc3noc4nc(N5CCCCC5)ccc34)ccc2Cl)c1`, the Ki worked out at 2.2 nM in [1] and 7.2 nM in series [2]. Also, the IC95 in series [3], in series [5] and in [6] was above 8.33 µM throughout.

For the molecule `N#Cc1cc(Cl)cc(Oc2cc(OCc3noc4nc(-n5ccnc5)ccc34)ccc2Cl)c1`, the inhibitory constant (Ki) in [1] was determined as 0.2 nM; in series [2], 0.8 nM. In addition, the IC95 in [3] was 0.033 µM; in series [4], 0.309 µM; in [5] it was 0.103 µM; in series [6], 0.278 µM; in series [7], 0.833 µM. The clearance in [8] turned out to be 26.9 mL/min/kg. The same molecule had a Vd in series [9] of 2.2 L/kg. The molecule also returned an AUC in the series on Rattus norvegicus of 0.7 µM. Further, in series [10], the half-life was 102 min.

For `N#Cc1cc(Cl)cc(Oc2cc(OCc3noc4nc(N)ccc34)cc(F)c2Cl)c1`, the Ki is 0.2 nM in [1] and 0.8 nM in [2]. For the same molecule, the IC95 was 0.011 µM in [3]; 0.103 µM in series [4]; 0.103 µM in series [5]; 0.031 µM in series [6]; 0.833 µM in series [7]. The same molecule gave a clearance in series [8] of 44.9 mL/min/kg. The molecule also showed a Vd in series [9] of 5.1 L/kg. In the series on Rattus norvegicus, this molecule came in with an AUC of 0.4 µM. The half-life in [10] is 114 min.

Turning to `N#Cc1cc(Cl)cc(Oc2cc(OCc3noc4nc(N5CCOCC5)ccc34)ccc2Cl)c1`, the Ki in series [1] stood at 1.8 nM; in series [2] it was 8.6 nM. Also, the IC95 in series [3] turned out to be 0.103 µM; in series [4], 0.956 µM; in series [5] it was 0.926 µM.

Turning to `N#Cc1cc(Cl)cc(Oc2cc(OCc3noc4ncccc34)ccc2Cl)c1`, the Ki was determined as 1.6 nM in series [1] and 2.1 nM in series [2]. For the same molecule, the IC95 in [3] worked out at 0.019 µM; in series [4], 0.103 µM; in series [5], 0.103 µM; in series [6], 0.093 µM; in series [7] it was 0.278 µM.

As for `N#Cc1cc(Cl)cc(Oc2ccc(Cl)c(OCc3n[nH]c4ncccc34)c2)c1`, the Ki in series [1] is 17 nM; in series [2] it was 140 nM. In addition, the IC95 in [3], in series [4] and in [5] was above 8.3 µM throughout.

`CNc1ccc2c(COc3ccc(Cl)c(Oc4cc(Cl)cc(C#N)c4)c3)noc2n1`: the Ki in series [1] is 0.3 nM; in [2], 0.9 nM. Further, the figures for the IC95 in series [3], in [4] and in series [5] were 0.103 µM, 0.103 µM and 0.309 µM, respectively. Moreover, the clearance in series [8] was determined as 24.6 mL/min/kg. The Vd in series [9] amounted to 2 L/kg. Besides, the AUC in the series with Rattus norvegicus is 0.8 µM. Moreover, the half-life in series [10] is 120 min.

On to `N#Cc1cc(Cl)cc(Oc2cc(F)c(Cl)c(OCc3n[nH]c4ncccc34)c2)c1`, for which the Ki was determined as 5.2 nM in [1] and 0.8 nM in series [2]. The IC95 in [3] worked out at 0.011 µM; in series [4] it was 0.103 µM; in [5], 0.011 µM; in series [6], 0.031 µM; in [7], 0.093 µM.

As for `Cc1cc(OCc2n[nH]c3ncccc23)cc(Oc2cc(Cl)cc(C#N)c2)c1Cl`, the Ki is 0.4 nM in series [1] and 1.9 nM in series [2]. Moreover, the IC95 turned out to be 0.011 µM in [3]; 0.103 µM in series [4]; 0.103 µM in series [5]; 0.031 µM in [6]; 0.278 µM in [7].

Regarding `N#Cc1cc(Cl)cc(Oc2cc(OCc3noc4nc(N)ccc34)ccc2Cl)c1`, the Ki amounted to 0.3 nM in [1] and 0.4 nM in series [2]. Besides, the IC95 in series [3] turned out to be 0.011 µM; in series [4] it was 0.034 µM; in [5] it was 0.034 µM; in series [6], 0.093 µM; in series [7] it was 0.278 µM. Moreover, in [8], the clearance stood at 93.4 mL/min/kg. Besides, in series [9], the Vd was 44.7 L/kg. This molecule also yielded an AUC in the series with Rattus norvegicus of 0.8 µM. In series [10], the half-life was 348 min.

As for `N#Cc1cc(Cl)cc(Oc2cc(F)c(Cl)c(OCc3n[nH]c4nc(N)ccc34)c2)c1`, the Ki in series [1] was 120 nM; in series [2] it was above 910 nM. For the same molecule, the IC95 is 2.78 µM in series [3], above 8.33 µM in series [4] and above 8.33 µM in series [5].

`N#Cc1cc(Cl)cc(Oc2cc(F)cc(OCc3n[nH]c4nc(N)ccc34)c2)c1`: the Ki in series [1] was determined as 2 nM; in series [2] it was 3.3 nM. The IC95 in series [3] was below 0.0038 µM; in series [4] it was 0.103 µM; in series [5], 0.309 µM.
